Experimental data from different studies.
Lines come from different studies, so protocols differ.
Read-out: cell growth or viability

| SMILES | cell line | assay | setting | IC50 |
| --- | --- | --- | --- | --- |
| NCCCOc1cc(NC(=O)c2cc(OCc3c[nH]nn3)cc(C(=O)Nc3cc(OCCCN)c4ccccc4n3)n2)nc2ccccc12 | HT-1080 | ATP luminescence | 72 h | 35.2 µM |
| Clc1ccc2c(NCCNCc3ccccn3)ccnc2c1 | CHO | MTT |  | 144 µM |
| C=C(C)C(=O)Nc1ccc(-c2c(-c3ccc(Oc4nccc(C)n4)c(F)c3)c3c(N)ncnc3n2C)cc1 | NCI-H716 | ATP luminescence | 96 h | 0.00209 µM |
| COc1ccc(OC)c(NC(=S)NN=Cc2ccccn2)c1 | BHK | SRB | 48 h | 111 µM |
| CC(C)C[C@H](NC(=O)[C@H](Cc1ccccc1)NC(=O)c1cnccn1)B(O)O | MM.1R | ATP luminescence | 48 h | 0.0089 µM |
| CC(C)C[C@H](NC(=O)[C@H](Cc1ccccc1)NC(=O)c1cnccn1)B(O)O | SK-N-MC | ATP luminescence |  | 0.0078 µM |
| O=C(Nc1cc(OCCN2CCCC2)c2ccccc2n1)c1cc(OCCN2CCCC2)cc(C(=O)Nc2cc(OCCN3CCCC3)c3ccccc3n2)n1 | HT-1080 | ATP luminescence | 72 h | 2.2 µM |
| Clc1ccc2c(NCCN(Cc3ccccn3)Cc3ccccn3)ccnc2c1 | CHO | MTT |  | > 240 µM |
| O=C(Nc1ccccc1CO)c1c[nH]c2ccc(Cl)cc12 | T24 | MTT |  | 18 µM |
| CCCON(Cc1ccc(C(=O)NO)cc1)C(=O)Nc1ccc(N(C)C)cc1 | SUP-B15 | ATP luminescence | 72 h | 6.62 µM |
| NCCCOc1cc(NC(=O)c2cccc(C(=O)Nc3cc(OCCCN)c4ccccc4n3)n2)nc2ccccc12 | HT-1080 | ATP luminescence | 72 h | 1.1 µM |
| C[C@H](NC(=O)c1cccc2ccccc12)C(=O)Nc1ccccc1Oc1ccccc1 | SH-SY5Y |  |  | 4 µM |
| O=C1Nc2ccccc2C1=Cc1cc2ccccc2nc1Cl | CHO | MTT | 72 h | > 100 µM |
| Cc1cc(C)cc(COc2cc3c(cc2OCc2cc(C)cc(C)c2)[C@H]2C[C@](O)(Cc4cn(Cc5ccc(S(C)(=O)=O)cc5)nn4)C[C@H](C)N2CC3)c1 | GES1 | MTT | 48 h | 2.05 µM |
| CN(C)CCCOc1cc(NC(=O)c2cccc(C(=O)Nc3cc(OCCCN(C)C)c4ccccc4n3)n2)nc2ccccc12 | HT-1080 | ATP luminescence | 72 h | 2.6 µM |
| COc1cc(Nc2nccc(-c3cnn4nc(OC)ccc34)n2)cc(C(F)(F)F)c1 | SK-N-MC | ATP luminescence |  | 0.13 µM |
| O=C(Nc1cc(OCCN2CCCC2)c2ccccc2n1)c1cc(OCc2ccc(F)cc2)cc(C(=O)Nc2cc(OCCN3CCCC3)c3ccccc3n2)n1 | HT-1080 | ATP luminescence | 72 h | 8.5 µM |
| CN1C(=O)c2cc(C(N)=O)nc3c(N)c(Cl)c(N)c1c23 | HCC4017 |  |  | 15.9 µM |
